Data published in ChEMBL document CHEMBL1938272 (Bioorg Med Chem, 2012).

Experiments:
Aromatase [1] = target: T1, Aromatase (Homo sapiens, UniProt P11511)
T1 sequence (P11511 whole entry): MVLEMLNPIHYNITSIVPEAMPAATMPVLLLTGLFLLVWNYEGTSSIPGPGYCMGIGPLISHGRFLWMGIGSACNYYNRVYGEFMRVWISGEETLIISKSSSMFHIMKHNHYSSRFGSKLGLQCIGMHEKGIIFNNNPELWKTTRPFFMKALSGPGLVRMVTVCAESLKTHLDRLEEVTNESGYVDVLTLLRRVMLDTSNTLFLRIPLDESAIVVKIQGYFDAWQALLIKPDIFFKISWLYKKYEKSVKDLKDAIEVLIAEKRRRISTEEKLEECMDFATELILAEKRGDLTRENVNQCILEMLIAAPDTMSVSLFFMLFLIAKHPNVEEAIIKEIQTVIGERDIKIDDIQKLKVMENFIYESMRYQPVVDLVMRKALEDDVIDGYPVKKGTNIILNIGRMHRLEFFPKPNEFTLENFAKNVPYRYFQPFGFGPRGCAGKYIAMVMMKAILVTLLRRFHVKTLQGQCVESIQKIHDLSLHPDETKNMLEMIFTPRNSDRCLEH

RAW264.7 = assay: Antiinflammatory activity in mouse RAW264.7 cells assessed as inhibition of LPS-induced NO production at 40 uM preincubated for 30 mins before LPS challenge by Griess method
Aromatase [2] = target: T1, Aromatase; conditions: 2 h, read-out: Imax
[3] = system: Radical scavenging activity; assay: Antioxidant activity assessed as DPPH free radical scavenging activity at 400 uM after 30 mins by spectrophotometry; type: functional
MCF7 = assay: Antiproliferative activity against human MCF7 cells after 72 hrs by SRB assay; type: functional, cell-based; conditions: MCF7, 72 h
Procedure, shortened: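 MCF-7 breast cancer cells exposed to serially diluted compounds (DMSO) for 72 h at 37 °C in CO2 incubator; fixed with 10% trichloroacetic acid, stained with 0.4% SRB, OD read at 515 nm. Zero-day control of 1 × 10^4 cells per well processed after 30 min. Survival = (OD test − OD zero-day)/(OD control − OD zero-day) × 100; IC50 from survival.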

[4] = target: NAD(P)H dehydrogenase [quinone] 1 (Mus musculus) (UniProt Q64669); assay: Induction of QR1-mediated cytoprotective activity in mouse Hepa-1c1c7 cells at 50 uM assessed as cell survival; type: cell-based
Chain of NAD(P)H dehydrogenase [quinone] 1 (Mus musculus) (Q64669 whole entry): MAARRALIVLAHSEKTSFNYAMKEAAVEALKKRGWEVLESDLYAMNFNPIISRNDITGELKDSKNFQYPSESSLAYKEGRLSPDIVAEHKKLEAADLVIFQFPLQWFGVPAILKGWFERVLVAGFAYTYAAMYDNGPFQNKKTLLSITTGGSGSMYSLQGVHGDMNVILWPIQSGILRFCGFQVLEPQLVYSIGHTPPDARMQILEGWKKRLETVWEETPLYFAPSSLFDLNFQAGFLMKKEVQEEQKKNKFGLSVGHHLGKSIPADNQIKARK

[5] = target: NAD(P)H dehydrogenase [quinone] 1 (Mus musculus) (UniProt Q64669); assay: Induction of QR1 activity in mouse Hepa-1c1c7 cells using MTT as substrate by spectrophotometry; type: cell-based
Procedure, shortened: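 Mouse hepatoma Hepa 1c1c7 cells were incubated with compound, then permeabilised with digitonin. QR1 activity was read as MTT reduction to formazan at 595 nm, with crystal violet total protein run in parallel. Induction ratio is activity versus control; CD is the concentration doubling activity, derived only when the ratio is above 2.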

[6] = target: NAD(P)H dehydrogenase [quinone] 1 (Mus musculus) (UniProt Q64669); assay: Induction of QR1 activity in mouse TAOc1 mutant Hepa cells using MTT as substrate by spectrophotometry; type: cell-based
[7] = target: NAD(P)H dehydrogenase [quinone] 1 (Mus musculus) (UniProt Q64669); assay: Induction of QR1-mediated cytoprotective activity in mouse TAOc1 mutant Hepa cells at 50 uM assessed as cell survival; type: cell-based
HEK293 = assay: Inhibition of TNFalpha-activated NF-kappaB expressed in HEK293 cells at 50 uM by luciferase reporter gene assay; type: cell-based
[8] = target: NAD(P)H dehydrogenase [quinone] 1 (Mus musculus) (UniProt Q64669); assay: Induction of QR1 activity in mouse BPrc1 cells using MTT as substrate by spectrophotometry; type: cell-based
[9] = target: NAD(P)H dehydrogenase [quinone] 1 (Mus musculus) (UniProt Q64669); assay: Induction of QR1-mediated cytoprotective activity in mouse BPrc1 cells at 50 uM assessed as cell survival; type: cell-based

Compound | IC50 (Aromatase [1]) [µM] | inhibition at 40 µM (RAW264.7) [%] | inhibition at 50 µM (Aromatase [2]) [%] | inhibition [3] [%] | IC50 (MCF7) [µM] | Survival [4] [%] | CD [5] [µM] | CD [6] [µM] | Survival [7] [%] | inhibition (HEK293) [%] | CD [8] [µM] | Survival [9] [%]
Clc1ccc(-c2nsc(-c3ccc(Cl)c(Cl)c3)n2)cc1Cl | > 50 | 21.5 | 23 | 9.6 | 23.5 | 80 | – | – | – | – | – | –
Cc1cc(Cl)ccc1-c1nsc(-c2ccc(Cl)cc2C)n1 | > 50 | 10.1 | 35.3 | 3.7 | 39.5 | 77.3 | 0.44 | 3.8 | 71 | 0 | 2.8 | 94.7
Oc1ccc(CCc2cc(O)cc(O)c2)cc1 [DIHYDRORESVERATROL] | > 50 | 36.2 | 37.8 | 14.7 | 30.3 | 82.6 | – | – | – | 16.7 | – | –
N#Cc1cccc(-c2nsc(-c3cccc(C#N)c3)n2)c1 | > 50 | 26.4 | 22.1 | 1.4 | – | 57.9 | – | – | – | – | – | –
c1ccc2cc(-c3nsc(-c4ccc5ccccc5c4)n3)ccc2c1 | > 50 | 0.5 | 15.8 | 1.1 | – | 88.8 | – | – | 96.9 | – | – | 98.1
Clc1ccc(-c2nsc(-c3ccc(Cl)cc3Cl)n2)c(Cl)c1 | > 50 | 25 | 40.3 | 2.9 | – | 30.6 | – | – | 82.4 | – | – | 89.8
Oc1ccc(/C=C\c2cc(O)cc(O)c2)cc1 | – | – | – | – | – | 89.3 | – | – | 100 | – | 49.7 | 77.8
Clc1cccc(-c2nsc(-c3cccc(Cl)c3Cl)n2)c1Cl | > 50 | 21.4 | 45.9 | 11.1 | 10.2 | 47 | 2 | – | 74.5 | 0 | – | 56.3
Clc1ccccc1-c1nsc(-c2ccccc2Cl)n1 | > 50 | -5.9 | 49.7 | 2.8 | 35.8 | 75.2 | – | 44.3 | 100 | – | 34.6 | 83.8
Cc1c(Cl)cccc1-c1nsc(-c2cccc(Cl)c2C)n1 | > 50 | 24.5 | 19.8 | 2.3 | 30.3 | 96 | 4 | 48.7 | 68 | 20.3 | 38.2 | 100
Fc1ccc(-c2nsc(-c3ccc(F)cc3)n2)cc1 | > 50 | 22.2 | 45.2 | 6.9 | 18.8 | 96.3 | – | – | 83 | 0 | – | 86.4
FC(F)(F)c1ccc(-c2nsc(-c3ccc(C(F)(F)F)cc3)n2)cc1 | > 50 | 8.5 | 41 | 2.5 | – | 97.9 | – | – | 91 | 0 | – | 71
Cc1cc(Br)ccc1-c1nsc(-c2ccc(Br)cc2C)n1 | > 50 | 23.3 | 47.8 | 2.2 | 39.8 | 71.3 | – | – | 68.6 | 6.7 | – | 95.9
Ic1cccc(-c2nsc(-c3cccc(I)c3)n2)c1 | > 50 | 15.6 | 30.6 | 14.3 | 37.1 | 103 | 3.1 | – | 73.6 | 0 | – | 77.3
Ic1ccc(-c2nsc(-c3ccc(I)cc3)n2)cc1 | > 50 | 20.3 | 36.7 | – | – | 105 | – | – | – | 0 | – | –
FC(F)(F)c1ccccc1-c1nsc(-c2ccccc2C(F)(F)F)n1 | > 50 | 6.7 | 21.6 | 2.9 | – | 88.8 | – | – | 89.8 | 0 | – | 81
Oc1ccc(/C=C/c2cc(O)cc(O)c2)cc1 | – | – | – | – | – | 88.7 | – | – | 86.3 | – | – | 86.3
Cc1ccc(-c2nsc(-c3ccc(C)cc3)n2)cc1 | > 50 | 9.6 | 21.3 | 7.2 | – | 96.8 | – | – | – | – | – | –
CC(C)(C)c1ccc(-c2nsc(-c3ccc(C(C)(C)C)cc3)n2)cc1 | > 50 | 0.5 | 43.5 | 2.9 | – | 47.5 | 27.7 | – | 74.1 | 0 | – | 85.1
CCCCc1ccc(-c2nsc(-c3ccc(CCCC)cc3)n2)cc1 | > 50 | -3.5 | 35.5 | 2.1 | – | 100 | – | – | – | – | – | –
N#Cc1ccc(-c2nsc(-c3ccc(C#N)cc3)n2)cc1 | > 50 | -0.4 | 38.5 | 6 | 31.3 | 46.2 | – | – | – | – | – | –
Fc1ccccc1-c1nsc(-c2ccccc2F)n1 | > 50 | 24.6 | 53.2 | 3.8 | 31.4 | 86.2 | – | – | 82.5 | – | – | 88.4
Brc1ccc(-c2nsc(-c3ccc(Br)cc3)n2)cc1 | > 50 | 17.1 | 37.4 | 0.8 | – | 87 | – | – | 80.1 | 0 | – | 60.3
Clc1ccc(-c2nsc(-c3ccc(Cl)cc3)n2)cc1 | > 50 | 5.1 | 9.7 | 2.7 | – | 78.3 | 4 | – | 77.8 | 0 | – | 79.3
COc1ccc(-c2nsc(-c3ccc(OC)cc3)n2)cc1 | > 50 | 1.7 | 11.1 | 3.1 | 17.4 | 94.2 | – | – | – | – | – | –
Cc1ccc(-c2nsc(-c3ccc(C)cc3Br)n2)c(Br)c1 | > 50 | 25 | 48.3 | 3.4 | – | 49.6 | – | – | – | 0 | – | –
O=[N+]([O-])c1ccc(-c2nsc(-c3ccc([N+](=O)[O-])cc3)n2)cc1 | > 50 | 1.6 | 29.4 | 7.3 | – | 78.9 | – | – | – | – | – | –
Fc1cccc(-c2nsc(-c3cccc(F)c3)n2)c1 | > 50 | 3.2 | 41.8 | 1.3 | 34.5 | 77.6 | – | – | 77.1 | – | – | 73.5
Brc1ccccc1-c1nsc(-c2ccccc2Br)n1 | > 50 | 9.1 | 44.8 | 1.8 | 35 | 72.5 | – | – | 99.1 | 0 | – | 100
Clc1ccc(Cl)c(-c2nsc(-c3cc(Cl)ccc3Cl)n2)c1 | > 50 | 17.9 | 16.6 | 1 | 17.8 | 88.1 | – | 41 | 82.8 | – | 44.5 | 94.7
